From ChEMBL document CHEMBL1121573, “2-(Aminomethyl)phenols, a new class of saluretic agents. 1. Effects of nuclear substitution” (J Med Chem, 1980)
Several values for one entry are separate records, joined by “and”; a condition that tells them apart may be missing. Identical values can stand only once.

How the values were obtained:
Rattus norvegicus [1] = assay: Evaluated for salidiuretic activity measured as sodium ion excretion in Rat, administered orally at a dose of 50 mg/kg; type: functional, Urine; parameters: unit not given beside the values; settings: route oral
How it was run: (§1)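 Female Charles-River rats (150–170 g), overnight on sugar diet with water ad libitum. Compound dissolved in DMF, diluted with water containing Tween 80 (final 4% DMF), given po in 5.0 mL; concurrent vehicle placebo. Three rats per metabolism cage; 0–5 h urine analysed for Na+, K+, Cl-. Values: mequiv × 100 per cage, geometric means of three cages per dose; scored 0–6 by Na+.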

[2] = Compound administered orally at a dose of 5 mg/kg was evaluated for salidiuretic activity measured as sodium ion excretion in Rat; type: organism-based; parameters: dose 5 mg/kg; settings: Urine; how it was run: as §1
Rattus norvegicus [3] = assay: Compound administered orally at a dose of 81 mg/kg was evaluated for salidiuretic activity measured as sodium ion excretion in Rat; type: ADME, organism-based, Urine; parameters: dose 81 mg/kg, route oral; unit not given beside the values; settings: in vivo, po; how it was run: as §1
Canis familiaris [4] = assay: Compound administered intravenously at a dose of 5 mg/kg was evaluated for salidiuretic activity measured as sodium ion excretion in Dog; act above 5 mg/kg; type: ADME, organism-based, Canis lupus familiaris, Urine; settings: in vivo, iv
How it was run: (§2)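 Conditioned female mongrel dogs, postabsorptive, water-loaded (500 mL po) 1 h before sodium pentobarbital anesthesia (30 mg/kg iv). Bladder catheter; creatinine 4 g sc; phosphate–mannitol buffer pH 7.4 infused (3.0 mL/min) throughout. […] Urine Na+ measured; response scored 0–6.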

[5] = Evaluated for salidiuretic activity measured as sodium ion excretion in Rat, administered orally at a dose of 16.5 mg/kg; type: organism-based; parameters: dose 16.5 mg/kg; settings: Urine; how it was run: as §1
Rattus norvegicus [6] = assay: Oral diuretic activity was evaluated by measuring Na+ excretion in Rat at 27 mg/kg […] (0-5 hr); type: ADME, organism-based, Urine; parameters: dose 27 mg/kg; settings: in vivo
How it was run: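 Female Charles-River rats (150–170 g) were kept overnight on a sugar diet with water ad libitum. Compound was dissolved in DMF, then diluted with water containing Tween 80 (3 drops/100 mL) to a final 4% DMF, and given po in 5.0 mL. Rats were housed three per metabolism cage. Urine from 0–5 h was analysed for Na+, K+ and Cl−, with concurrent placebo controls. Values are mequiv × 100 per cage, geometric mean of three cages per dose.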

Rattus norvegicus [7] = assay: Oral diuretic activity was evaluated by measuring Na+ excretion in Rat at 81 mg/kg […] (0-5 hr); type: ADME, organism-based, Urine; parameters: dose 81 mg/kg; settings: in vivo
Rattus norvegicus [8] = assay: Oral diuretic activity was evaluated by measuring K+ excretion in Rat at 81 mg/kg after […] (0-5 hr); type: ADME, organism-based, Urine; parameters: dose 81 mg/kg
How it was run: (§3)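 Female Charles-River rats (150–170 g) were kept overnight on a sugar diet with water ad libitum. Test substance was dissolved in DMF and diluted with water containing Tween 80 to a final 4% DMF vehicle, then given po in 5.0 mL. Rats were housed three per metabolism cage, and 0–5 h urine was assayed for Na⁺, K⁺ and Cl⁻ alongside concurrent placebo groups. Values are mequiv × 100 per cage, geometric means of three cages per dose.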

Rattus norvegicus [9] = assay: Oral diuretic activity was evaluated by measuring K+ excretion in Rat at 9 mg/kg […] (0-5 hr); type: ADME, organism-based, Urine; parameters: dose 9 mg/kg; how it was run: as §3
Rattus norvegicus [10] = assay: Oral diuretic activity was evaluated by measuring K+ excretion in Rat at 27 mg/kg […] (0-5 hr); type: ADME, organism-based, Urine; parameters: dose 27 mg/kg; how it was run: as §3
Rattus norvegicus [11] = assay: Oral diuretic activity was evaluated by measuring Cl- excretion in Rat at 27 mg/kg […] (0-5 hr); type: ADME, organism-based, Urine; parameters: dose 27 mg/kg; settings: in vivo
Rattus norvegicus [12] = assay: Oral diuretic activity was evaluated by measuring Cl- excretion in Rat at 9 mg/kg […] (0-5 hr); type: ADME, organism-based, Urine; parameters: dose 9 mg/kg; settings: in vivo; how it was run: as §3
Rattus norvegicus [13] = organism: Rattus norvegicus; assay: Time taken for the decrease in arterial pressure was measured; type: functional, Artery
Rattus norvegicus [14] = assay: Oral diuretic activity was evaluated by measuring Cl- excretion in Rat at 81 mg/kg after po administration (0-5 hr); settings: in vivo
Canis familiaris [15] = assay: Compound administered intravenously was evaluated for salidiuretic activity measured as sodium ion excretion in Dog; Value ranges from 800-899; type: ADME, organism-based, Canis lupus familiaris, Urine; settings: in vivo, iv; how it was run: as §2

NCc1cc(Cl)cc(Cl)c1O
Diuretic activity (Rattus norvegicus [1]): 1.8 | Diuretic activity [2]: 0.4 | Diuretic activity (Rattus norvegicus [3]): 2.4 | Diuretic activity (Canis familiaris [4]): active above 5 mg/kg | Diuretic activity [5]: 0.6

NNc1nncc2ccccc12 [HYDRALAZINE]
Diuretic activity (Rattus norvegicus [6]): 0.04 | Diuretic activity (Rattus norvegicus [7]): 0.17 | Diuretic activity (Rattus norvegicus [8]): 0.11 | Diuretic activity (Rattus norvegicus [9]): 0.27 | Diuretic activity (Rattus norvegicus [10]): 0.07 | Diuretic activity (Rattus norvegicus [11]): 0.02 | Diuretic activity (Rattus norvegicus [12]): 0.02 | Duration (Rattus norvegicus [13]): 8 h and 18 h | Diuretic activity (Rattus norvegicus [14]): 0.01

CC(C)(C)c1cc(CN)c(O)c(C(=O)O)c1.Cl
Diuretic activity (Canis familiaris [15]): 800
